These results are taken from article PMC6318406 (Asian Pacific Journal of Cancer Prevention : APJCP, 2018).

“Also recorded” adds a separate entry of the source. Marks after values point to notes of the source that are not given here.

Common to all, as to format: in vivo, rat
For data set [1], the system named is alpha-fetoprotein (AFP). The experiment in a line: Serum alpha-fetoprotein. The note with it: HCC afflicted rats, 50 mg/kg b.wt orally daily for 5 weeks; mean ± SE. Put shortly: (§1)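 Female Wistar rats, 170-200 g, 10/group. HCC induced by oral NDEA in 0.9% saline, 20 mg/kg five times weekly for 4 weeks, then 10 mg/kg five times weekly for 1 week. Saline-dosed healthy and untreated HCC groups. Overnight fast after the last dose. Retro-orbital blood drawn under ether and clotted 45 min at room temperature. Serum spun at 1,800 x g for 15 min at 4°C and stored at -20°C. Rat ELISA kits. Mean ± SE; ANOVA with Tukey test.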

Data set [2] relates to endoglin (ENG). The experiment in a line: Serum endoglin. The note with it: HCC afflicted rats, 50 mg/kg b.wt orally daily for 5 weeks; mean ± SE. Put shortly:
as §1

For data set [3], the system named is heat shock protein-70 (HSP-70). As to the kind of experiment: Serum heat shock protein-70. Particulars: HCC afflicted rats, 50 mg/kg b.wt orally daily for 5 weeks; mean ± SE. Put shortly: as §1
Data set [4] deals with β-cell leukemia/lymphoma 2 (Bcl-2). The experiment in a line: Serum Bcl-2 by ELISA in NDEA-induced HCC rats. Particulars: HCC afflicted rats, 50 mg/kg b.wt orally daily for 5 weeks. Put shortly:
as §1
For orientation: In an ELISA, binding on a coated surface is turned into a signal by an enzyme label.

Data set [5] has as its system pro-caspase 3. As to the kind of experiment: Serum pro-caspase 3 by ELISA in NDEA-induced HCC rats. The note with it: HCC afflicted rats, 50 mg/kg b.wt orally daily for 5 weeks. Put shortly:
as §1

The subject of data set [6] is lipocalin-2 (LCN-2). As to the kind of experiment: Serum lipocalin-2. The note with it: HCC afflicted rats, 50 mg/kg b.wt orally daily for 5 weeks. Put shortly: as §1
Data set [7] concerns hepatocellular carcinoma (HCC) afflicted rats. As to the kind of experiment: Histological examination of liver tissue sections. Particulars: 50 mg/kg b.wt orally daily for 5 weeks, H and E stain.
Data set [8] can be described thus: Oral pharmacokinetic study in normal rats.
The nature of data set [9]: Oral pharmacokinetic study in HCC-induced rats. The note with it: serum. In a few lines:
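HCC induced by oral NDEA (20 mg/kg five times weekly for 4 weeks, then 10 mg/kg for 1 week). Rats (n=6) were fasted 12 h, then given one oral 50 mg/kg dose of free or nanocomposite test compound. Serum was sampled 0.083–24 h, spiked with pyrogallol and extracted into ethyl acetate. Measured by C18 HPLC at 280 nm; non-compartmental analysis, ke from terminal log-linear slope, MRT = AUMC/AUC.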

[10] abbreviates: normal rats, single dose 50 mg/kg p.o., serum.
Setting [11] is: normal rats, single dose 50 mg/kg p.o., serum, 50 mg/kg.

`O=C(O)c1cc(O)c(O)c(O)c1` [GA, 3,4,5-trihydroxy benzoic acid]: the “Serum AFP” value in [1] is recorded as 41.19 ± 0.83^b ng/ml. Also, the “Serum ENG” value in data set [2] is recorded as 4.16 ± 0.14^b ng/ml. Moreover, the “Serum HSP-70” value in [3] is 43.56 ± 0.8426^b ng/ L. Besides, the “Change in serum Bcl-2 with respect to the HCC group” value in [4] is -32.9%. For the same molecule, the “Change in serum pro-caspase 3 with respect to the HCC group” value in [5] is recorded as -60.5%. Besides, the “Change in serum LCN-2 with respect to the HCC group” value in data set [6] was -34.8%. Also, the “Histopathological findings in liver tissue section” value in [7] was “markedly recovered the anaplastic changes in the rat liver tissues; also recorded: congestion in the portal vein, multiple newly formed bile ducts and inflammatory cells infiltration in between at the portal area; also recorded: focal aggregations of mononuclear leucocytes inflammatory cells were detected in the hepatic parenchyma”. In [8] (setting [10]), this molecule registered an AUMC of 2.03 ± 0.44 µg·mL/h and an AUMC last of 1.3 ± 0.13 µg·mL/h. Further, the Duration of action entry in data set [8] (normal rats, single dose 50 mg/kg p.o., serum concentration-time profile) was “approximately 1 hr”. In [8] (setting [11]), the C max is 1570 ± 108 ng/mL and the mean residence time MRT was determined as 1.063 ± 0.155 h. Moreover, in data set [8] (rat, serum, po, 50 mg/kg), the AUC(0-inf) is 1890 ± 130 ng·h/mL, the AUC(0-t) worked out at 1640 ± 45 ng·h/mL, the Tmax was 0.46 ± 0.085 h and the half-life was 0.62 ± 0.09 h. The Cmax in [8] (rat, serum, po, 50 mg/kg, C max, normal rats, single dose 50 mg/kg p.o.) was 1590 ng/mL. Moreover, the MRT in data set [8] (rat, serum, po, 50 mg/kg, MRT, normal rats, single dose 50 mg/kg p.o.) came to 1.06 h. Further, in data set [9] (HCC-afflicted rats, single dose 50 mg/kg p.o.), the AUMC last came out at 1.55 ± 0.014 µg·mL/h. For the same molecule, in data set [9] (rat, po, 50 mg/kg), the AUC(0-inf) was 1670 ± 40 ng·h/mL, the AUC(0-t) is 1340 ± 194 ng·h/mL, the MRT was found to be 1.43 ± 0.34 h and the half-life is 1.4 ± 0.32 h.

By MRT is commonly meant a mean duration of stay, worked out from the concentration-time curve. The AUC(0-inf) is total exposure, with the tail of the curve extrapolated. The low end stands for low exposure, the high end for high exposure. By AUC(0-t) is commonly meant the area under the concentration-time curve up to a stated or last time point. Low readings indicate low exposure, high ones high exposure. What is called Tmax is the time at which the peak concentration occurs. As usually defined, the half-life is the time in which the quantity being followed falls by half. Read a high half-life as slow loss. By Cmax is commonly meant the maximum level reached in the sampled fluid or tissue.
